Measured values from ChEMBL document CHEMBL1629563, “Pharmacokinetic and safety evaluation of BILR 355, a second-generation nonnucleoside reverse transcriptase inhibitor, in healthy volunteers” (Antimicrob Agents Chemother, 2008).

Key:
[1] = system: Homo sapiens; assay: Ratio of Cmax in human at 12.5 mg, po in presence of 100 mg of ritonavir to Cmax in human at 12.5 mg, po; type: ADME, organism-based; conditions: in vivo
[2] = system: Homo sapiens; assay: Ratio of half life in human at 75 mg, po in presence of 100 mg of ritonavir to half life in human at 75 mg, po; type: ADME, organism-based; conditions: in vivo
[3] = Tmax in healthy human at 5 mg, po administered as single dose coadministered with 100 mg of ritonavir; type: ADME, organism-based; conditions: in vivo
[4] = Apparent volume of distribution at steady state in healthy human at 75 mg, po administered as single dose; type: ADME, organism-based; conditions: in vivo, read-out: Vss/F
In short: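 Single fasting oral dose of BILR 355 in PEG solution with 200 ml tap water, given to healthy males. Standard breakfast came 60-90 min after the dose. EDTA plasma was sampled predose to 144 h, stored below −18°C and assayed by LC-MS/MS after protein precipitation. Noncompartmental analysis gave Vz/F. Vss/F = CL/F·(MRTp.o. − 1/Ka), with Ka from compartmental modelling.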

[5] = system: Homo sapiens; assay: Toxicity in healthy human assessed as occurrence of palpitations at 100 mg, po administered as single dose relative to control; type: organism-based; conditions: in vivo
[6] = Apparent volume of distribution in terminal phase in high fat fed healthy human at 50 mg, po administered as single dose coadministered with 100 mg of ritonavir; type: ADME, organism-based; conditions: in vivo, read-out: Vz/F
In short: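 Fed cohort: healthy males ate an FDA-recipe high-fat breakfast (about 150/250/500-600 cal from protein/carbohydrate/fat) 30 min before a 50 mg oral dose of BILR 355 in PEG solution. Ritonavir 100 mg was given 10 h before and with the dose. Plasma was sampled over 144 h and assayed by LC-MS/MS. Noncompartmental analysis gave Cmax and Vz/F. Vss/F = CL/F·(MRTp.o. − 1/Ka).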

[7] = Half life in healthy human at 37.5 mg, po administered as single dose coadministered with 100 mg of ritonavir; type: ADME, organism-based; conditions: in vivo
[8] = system: Homo sapiens; assay: Toxicity in healthy human assessed as occurrence of fatigue at 25 mg, po administered as single dose coadministered with 100 mg of ritonavir; type: organism-based; conditions: in vivo
[9] = system: Homo sapiens; assay: Toxicity in healthy human assessed as occurrence of neurological eyelid disorder at 75 mg, po administered as single dose relative to control; type: organism-based; conditions: in vivo
[10] = system: Homo sapiens; assay: Toxicity in healthy human assessed as occurrence of increase in alanine aminotransferase level at 75 mg, po administered as single dose relative to control; type: organism-based; conditions: in vivo
[11] = system: Homo sapiens; assay: Ratio of Cmax in human at 25 mg, po in presence of 100 mg of ritonavir to Cmax in human at 25 mg, po; type: ADME, organism-based; conditions: in vivo
[12] = AUC (0 to last) in healthy human at 12.5 mg, po administered as single dose; type: ADME, organism-based; parameters: dose 12.5 mg, route oral, time 0 - last; conditions: plasma
In short: (§1)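 Healthy male volunteers, six active plus two placebo per dose group, single oral dose in PEG solution with 200 ml water after overnight fast; breakfast 60 to 90 min post-dose. EDTA plasma sampled predose to 144 h. Assayed by validated LC-MS/MS after protein precipitation. Noncompartmental analysis, AUC by linear up/log down trapezoidal rule; Vss = CL/F·(MRTp.o. − 1/Ka).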

[13] = system: Homo sapiens; assay: Toxicity in healthy human assessed as occurrence of headache at 50 mg, po administered as single dose relative to control; type: organism-based; conditions: in vivo
[14] = Cmax in healthy human at 50 mg, po administered as single dose coadministered with 100 mg of ritonavir by high-pressure liquid chromatography-tandem mass spectrometry/mass spectrometry method; type: ADME, organism-based; parameters: dose 50 mg, route oral; conditions: in vivo
In short: (§2)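 Healthy male volunteers, fasted overnight, got one oral dose of BILR 355 in PEG solution with 200 ml water. Ritonavir 100 mg was given 10 h before and again with the dose. Plasma was sampled (EDTA) from predose to 144 h and assayed by validated LC-MS/MS. Cmax and Vz/F came from noncompartmental analysis. Vss/F = CL/F·(MRTp.o. − 1/Ka), with Ka from compartmental modelling.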

[15] = system: Homo sapiens; assay: Toxicity in healthy human assessed as occurrence of fatigue at 12.5 mg, po administered as single dose relative to control; type: organism-based; conditions: in vivo
[16] = Renal clearance in healthy human at 75 mg, po administered as single dose by high-pressure liquid chromatography-tandem mass spectrometry/mass spectrometry method; type: ADME, organism-based, Kidney; conditions: in vivo, read-out: CL_renal (converted)
[17] = system: Homo sapiens; assay: Toxicity in healthy human assessed as occurrence of maculopapular rash at 5 mg, po administered as single dose coadministered with 100 mg of ritonavir; type: organism-based; conditions: in vivo
[18] = system: Homo sapiens; assay: Toxicity in healthy human assessed as occurrence of herpes simplex at 5 mg, po administered as single dose relative to control; type: organism-based; conditions: in vivo
[19] = system: Homo sapiens; assay: Toxicity in healthy human assessed as occurrence of palpitations at 75 mg, po administered as single dose relative to control; type: organism-based; conditions: in vivo
[20] = AUC (0 to infinity) in healthy human at 75 mg, po administered as single dose coadministered with 100 mg of ritonavir; type: ADME, organism-based; parameters: dose 75 mg, route oral, time infinity; conditions: plasma
In short: (§3)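 Healthy male volunteers, fasted. Ritonavir 100 mg given 10 h before and again together with single oral BILR 355 in PEG solution. EDTA plasma sampled predose to 144 h. LC-MS/MS assay after protein precipitation. Noncompartmental analysis, AUC by linear up/log down trapezoidal rule; Vss = CL/F·(MRTp.o. − 1/Ka).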

[21] = system: Homo sapiens; assay: Toxicity in healthy human assessed as occurrence of diarrhea at 50 mg, po administered as single dose coadministered with 100 mg of ritonavir; type: organism-based; conditions: in vivo
[22] = system: Homo sapiens; assay: Toxicity in healthy human assessed as occurrence of headache at 25 mg, po administered as single dose relative to control; type: organism-based; conditions: in vivo
[23] = system: Homo sapiens; assay: Toxicity in healthy human assessed as occurrence of migraine at 50 mg, po administered as single dose relative to control; type: organism-based; conditions: in vivo
[24] = system: Homo sapiens; assay: Toxicity in healthy human assessed as occurrence of neurological eyelid disorder at 5 mg, po administered as single dose relative to control; type: organism-based; conditions: in vivo
[25] = Half life in healthy human at 50 mg, po administered as single dose coadministered with 100 mg of ritonavir; type: ADME, organism-based; conditions: in vivo
[26] = Renal clearance in healthy human at 100 mg, po administered as single dose by high-pressure liquid chromatography-tandem mass spectrometry/mass spectrometry method; type: ADME, organism-based, Kidney; conditions: in vivo, read-out: CL_renal (converted)
[27] = AUC (0 to infinity) in healthy human at 5 mg, po administered as single dose coadministered with 100 mg of ritonavir; type: ADME, organism-based; parameters: dose 5 mg, time infinity, route oral; conditions: plasma; in short: as §3
[28] = Apparent volume of distribution at steady state in healthy human at 5 mg, po administered as single dose coadministered with 100 mg of ritonavir; type: ADME, organism-based; conditions: in vivo, read-out: Vss/F; in short: as §2
[29] = AUC (0 to last) in healthy human at 37.5 mg, po administered as single dose coadministered with 100 mg of ritonavir; type: ADME, organism-based; parameters: dose 37.5 mg, route oral, time 0 - last; conditions: plasma; in short: as §3
[30] = AUC (0 to last) in healthy human at 50 mg, po administered as single dose; type: ADME, organism-based; parameters: dose 50 mg, route oral, time 0 - last; conditions: plasma; in short: as §1
[31] = system: Homo sapiens; assay: Toxicity in healthy human assessed as occurrence of frequent bowel movements at 1 mg, po administered as single dose relative to control; type: organism-based; conditions: in vivo
[32] = system: Homo sapiens; assay: Toxicity in healthy human assessed as occurrence of maculopapular rash at 75 mg, po administered as single dose coadministered with 100 mg of ritonavir; type: organism-based; conditions: in vivo
[33] = Apparent oral clearance in healthy human at 50 mg, po administered as single dose coadministered with 100 mg of ritonavir; type: ADME, organism-based; conditions: in vivo; in short: as §3

- Ratio [1]: 5
- Ratio [2]: 5.4
- Tmax [3]: 5.71 h
- Vd/F [4]: 608 L
- Vd/F [6]: 100 L
- half-life [7]: 11 h
- Ratio [11]: 5.4
- AUC(0-t) [12]: 56.2 ng·h/mL
- Cmax [14]: 468 ng/mL
- CL renal [16]: 10.2 mL/min
- AUC(0-inf) [20]: 12300 ng·h/mL
- half-life [25]: 11.5 h
- CL renal [26]: 9.85 mL/min
- AUC(0-inf) [27]: 707 ng·h/mL
- Vd/F [28]: 166 L
- AUC(0-t) [29]: 5800 ng·h/mL
- AUC(0-t) [30]: 406 ng·h/mL
- CL/F [33]: 131 mL/min
SMILES: CCN1c2ncc(CCOc3cc[n+]([O-])c4ccccc34)cc2C(=O)N(C)c2cccnc21 [BILR 355]
- Activity [5]: 0%
- Activity [8]: 0%
- Activity [9]: 16.7%
- Activity [10]: 0%
- Activity [13]: 16.7%
- Activity [15]: 20%
- Activity [17]: 0%
- Activity [18]: 16.7%
- Activity [19]: 16.7%
- Activity [21]: 0%
- Activity [22]: 16.7%
- Activity [23]: 0%
- Activity [24]: 0%
- Activity [31]: 0%
- Activity [32]: 0%
